In ChEMBL document CHEMBL3232752, “Synthesis, cytotoxicity and molecular modelling studies of new phenylcinnamide derivatives as potent inhibitors of cholinesterases” (Eur J Med Chem, 2014):
pIC50: −log10 of the molar value.

Experiments:
NCI-H157 [1] = assay: Antiproliferative activity against human NCI-H157 cells at 100 uM after 48 hrs by SRB assay; type: functional
Summary of the method: (§1)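 H157 lung carcinoma cells were seeded at 10⁴ cells per well in 96-well plates and grown 24 h at 37 °C in 5% CO₂ to a monolayer. Compounds were added at […]. Cells were fixed, stained with 0.4% w/v sulforhodamine B in 1% acetic acid for 30 min at room temperature, rinsed in acetic acid, and the dye dissolved in 10 mM Tris base for 10 min.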

[2] = biological target: Acetylcholinesterase (Electrophorus electricus) (UniProt O42275); assay: (§2) Inhibition of electric eel acetylcholinesterase using acetylthiocholine iodide as substrate preincubated for 10 mins before substrate addition after 15 mins by Ellman's method; parameters: concentration or dose not given beside the values
Cholinesterase = Cholinesterase (Homo sapiens, UniProt P06276); assay: Inhibition of human BChE using butyrylthiocholine iodide as substrate preincubated for 10 mins before substrate addition after 15 mins by Ellman's method
NCI-H157 [3] = assay: Antiproliferative activity against human NCI-H157 cells at 1 uM after 48 hrs by SRB assay; type: functional; summary of the method: as §1
Acetylcholinesterase = Acetylcholinesterase (Electrophorus electricus, UniProt O42275); assay: as §2
Acetylcholinesterase, sequence (O42275 whole entry): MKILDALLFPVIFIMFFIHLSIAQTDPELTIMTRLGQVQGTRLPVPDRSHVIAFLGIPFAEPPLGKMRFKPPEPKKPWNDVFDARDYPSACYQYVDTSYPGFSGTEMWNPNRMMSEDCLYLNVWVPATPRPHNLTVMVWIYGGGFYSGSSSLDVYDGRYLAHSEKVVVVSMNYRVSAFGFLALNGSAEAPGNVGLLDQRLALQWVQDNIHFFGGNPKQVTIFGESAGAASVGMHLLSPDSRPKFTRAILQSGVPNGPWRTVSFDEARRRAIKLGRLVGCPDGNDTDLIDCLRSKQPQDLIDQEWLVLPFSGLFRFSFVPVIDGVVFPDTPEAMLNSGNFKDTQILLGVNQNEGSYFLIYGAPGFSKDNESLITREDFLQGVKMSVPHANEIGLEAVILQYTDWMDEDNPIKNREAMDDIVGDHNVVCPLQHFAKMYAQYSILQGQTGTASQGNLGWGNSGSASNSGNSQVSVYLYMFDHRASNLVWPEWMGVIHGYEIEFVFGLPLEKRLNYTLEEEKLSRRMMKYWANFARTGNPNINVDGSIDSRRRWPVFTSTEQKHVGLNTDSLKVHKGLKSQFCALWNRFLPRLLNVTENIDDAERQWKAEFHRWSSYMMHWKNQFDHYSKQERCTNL

Acetylcholinesterase (Electrophorus electricus), sequence (O42275 24-633 limits assumed): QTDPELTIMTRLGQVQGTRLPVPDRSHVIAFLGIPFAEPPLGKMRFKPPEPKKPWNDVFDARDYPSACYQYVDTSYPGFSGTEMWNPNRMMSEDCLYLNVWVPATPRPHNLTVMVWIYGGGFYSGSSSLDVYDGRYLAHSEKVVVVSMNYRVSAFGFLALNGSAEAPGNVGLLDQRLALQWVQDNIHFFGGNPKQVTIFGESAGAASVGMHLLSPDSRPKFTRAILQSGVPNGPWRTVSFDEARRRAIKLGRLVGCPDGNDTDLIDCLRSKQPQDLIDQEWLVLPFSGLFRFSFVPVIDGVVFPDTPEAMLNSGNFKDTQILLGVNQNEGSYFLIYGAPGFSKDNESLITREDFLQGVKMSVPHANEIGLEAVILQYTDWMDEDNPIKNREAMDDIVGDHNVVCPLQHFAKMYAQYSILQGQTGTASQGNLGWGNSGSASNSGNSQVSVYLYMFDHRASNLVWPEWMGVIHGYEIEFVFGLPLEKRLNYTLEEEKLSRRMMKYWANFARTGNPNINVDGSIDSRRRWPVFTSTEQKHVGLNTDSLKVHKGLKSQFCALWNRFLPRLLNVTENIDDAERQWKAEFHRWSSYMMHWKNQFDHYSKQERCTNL
Cholinesterase, sequence (P06276 whole entry): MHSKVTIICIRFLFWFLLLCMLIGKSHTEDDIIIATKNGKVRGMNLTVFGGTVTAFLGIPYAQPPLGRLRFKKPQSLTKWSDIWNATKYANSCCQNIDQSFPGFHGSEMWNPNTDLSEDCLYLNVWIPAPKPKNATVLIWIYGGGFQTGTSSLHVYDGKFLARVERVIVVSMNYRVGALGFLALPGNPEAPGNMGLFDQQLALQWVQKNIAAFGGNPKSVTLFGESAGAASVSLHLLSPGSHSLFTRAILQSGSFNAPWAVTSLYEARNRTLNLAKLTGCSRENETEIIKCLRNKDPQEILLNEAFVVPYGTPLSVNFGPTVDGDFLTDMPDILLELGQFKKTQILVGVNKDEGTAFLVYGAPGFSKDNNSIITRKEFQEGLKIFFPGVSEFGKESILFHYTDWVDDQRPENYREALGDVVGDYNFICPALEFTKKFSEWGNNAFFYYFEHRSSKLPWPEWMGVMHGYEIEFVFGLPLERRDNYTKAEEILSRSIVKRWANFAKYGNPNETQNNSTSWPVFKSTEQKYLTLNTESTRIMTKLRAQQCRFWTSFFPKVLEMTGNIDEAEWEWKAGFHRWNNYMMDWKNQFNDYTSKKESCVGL

Compound | inhibition [2] [%] | pIC50 (Acetylcholinesterase) | inhibition (Cholinesterase) [%] | further results
CC[C@]1(O)C[C@H]2CN(CCc3c([nH]c4ccccc34)[C@@](C(=O)OC)(c3cc4c(cc3OC)N(C=O)[C@H]3[C@@](O)(C(=O)OC)[C@H](OC(C)=O)[C@]5(CC)C=CCN6CC[C@]43[C@@H]65)C2)C1 [VINCRISTINE] |  |  |  | Activity (NCI-H157 [1]): 46%
COc1cc(NC(=O)/C=C/c2c(Cl)cccc2[N+](=O)[O-])cc(OC)c1OC | 34.2 |  |  | 
COc1cc(NC(=O)/C=C/c2c(F)cccc2Cl)cc(OC)c1OC | 34.1 |  |  | pIC50 (Cholinesterase): 5.88; Activity (NCI-H157 [3]): 66%
COc1cccc(/C=C/C(=O)Nc2cc(OC)c(OC)c(OC)c2)c1O |  | 5.21 |  | pIC50 (Cholinesterase): 5.28
COc1cc(NC(=O)/C=C/c2c(O)cccc2[N+](=O)[O-])cc(OC)c1OC |  | 4.89 | 35.4 | 
C=CCOc1ccc(/C=C/C(=O)Nc2cc(OC)c(OC)c(OC)c2)cc1 | 33.6 |  | 32.6 | 
COc1cc(/C=C/C(=O)Nc2cc(OC)c(OC)c(OC)c2)ccc1OCc1ccccc1 |  | 4.90 | 32.8 | 
COc1ccc(/C=C/C(=O)Nc2cc(OC)c(OC)c(OC)c2)cc1O |  | 5.37 |  | pIC50 (Cholinesterase): 5.12
COc1cc(NC(=O)/C=C/c2cccc(OC(C)=O)c2)cc(OC)c1OC | 29.2 |  |  | pIC50 (Cholinesterase): 5.90
COc1cc(NC(=O)/C=C/c2ccc(OCc3ccccc3)cc2)cc(OC)c1OC |  | 5.43 | 33.5 | 
COc1cc(NC(=O)/C=C/c2ccc(OC(C)=O)cc2)cc(OC)c1OC | 36.5 |  | 37.4 | 
COc1cc(NC(=O)/C=C/c2cccc([N+](=O)[O-])c2)cc(OC)c1OC |  | 5.49 | 26.2 | 
COc1ccc(/C=C/C(=O)Nc2cc(OC)c(OC)c(OC)c2)cc1OCc1ccccc1 |  | 5.22 | 31.1 | Activity (NCI-H157 [3]): 61%
COc1cc(NC(=O)/C=C/c2ccc(Cl)cc2)cc(OC)c1OC |  | 4.51 | 25.7 | 
C=CCOc1ccccc1/C=C/C(=O)Nc1cc(OC)c(OC)c(OC)c1 |  | 5.85 | 24.8 | 
COc1cc(NC(=O)/C=C/c2ccc(O)cc2O)cc(OC)c1OC | 36.6 |  | 18.2 | 
COc1cc(NC(=O)/C=C/c2ccc(OCc3ccccc3)cc2O)cc(OC)c1OC |  | 5.80 | 27.2 | 
COc1cc(NC(=O)/C=C/c2ccc(O)c(O)c2)cc(OC)c1OC | 36.4 |  | 34.6 | 
COc1cc(NC(=O)/C=C/c2ccc(NOC(C)=O)cc2)cc(OC)c1OC |  | 4.90 |  | pIC50 (Cholinesterase): 5.41
CN(C)C(=O)Oc1cccc([N+](C)(C)C)c1 [NEOSTIGMINE] |  | 4.66 |  | pIC50 (Cholinesterase): 4.31
COc1cc(/C=C/C(=O)Nc2cc(OC)c(OC)c(OC)c2)ccc1OC(C)=O |  | 5.30 | 31.1 | 
COc1cc(NC(=O)/C=C/c2ccccc2OCc2ccccc2)cc(OC)c1OC |  | 6.54 | 32.1 | 
COc1cc(NC(=O)/C=C/c2cccc(OCc3ccccc3)c2)cc(OC)c1OC |  | 5.19 |  | pIC50 (Cholinesterase): 5.41
COc1cc(NC(=O)/C=C/c2cc(O)ccc2O)cc(OC)c1OC | 30.3 |  | 36.2 | Activity (NCI-H157 [3]): 60%
COc1ccc(/C=C/C(=O)Nc2cc(OC)c(OC)c(OC)c2)cc1[N+](=O)[O-] |  | 5.17 | 28.1 | Activity (NCI-H157 [3]): 66%
COc1cc(NC(=O)/C=C/c2cccc(O)c2O)cc(OC)c1OC | 31.2 |  | 41.2 | 
COc1cccc(/C=C/C(=O)Nc2cc(OC)c(OC)c(OC)c2)c1 |  | 4.89 | 41.8 | 
